CHRM1 antagonist: human CHRM1 antagonism | inhibition, % at 3 µM | hit rate 1.3% among 360,000 | CHO-K1 hM1, Fluo-8 calcium fluorescence, ACh EC80 antagonist | P11229;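 active means percent inhibition above its own plate's cutoff, namely the mean of that plate's compound wells plus 3 SD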;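 further: peak over basal fluorescence ratio during 140 s after agonist addition; 0% = ACh EC80 plus DMSO and 100% = DMSO alone without agonist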
TAAR1 antagonist: antagonists of human TAAR1 | Q96RJ0 | CHO RD-HGA16 TAAR1, Fluo-8 calcium fluorescence, antagonist | inhibition, % at 3 µM | hit rate 1.5% among 360,000;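 active means inhibition above a per-plate cutoff, the mean inhibition of test compounds on that plate plus 3 SD, cut at about 49% in these data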;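 further: 0% = DMSO plus EC80 beta-PEA response and 100% = DMSO alone without agonist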
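System: CHO RD-HGA16 cells bearing hTAAR1. Reagent: EC80 β-phenethylamine stimulus. Schedule: seeding 17-24 h prior, 75-min 37 °C, 30-min RT dye loading. Signal: Fluo-8 intracellular calcium dye fluorescence, real-time kinetic reads. Read-out: % inhibition from peak post-agonist over basal fluorescence ratio. Benchmarks: vehicle wells and EC80 agonist wells. Replicates: n of 1.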
CHRM1 PAM: potentiates human M1 receptor response to acetylcholine; P11229; CHO-K1 hM1, Fluo-8 calcium fluorescence, ACh EC20; 0% = ACh EC20, 100% = maximal ACh; activation, % at 3 µM; hit rate 0.088% among 360,000; AID 588819; in the data active means activation above about 19%, passing the limit was not always enough
TAAR1 agonist: agonists of human TAAR1. Q96RJ0. CHO RD-HGA16 TAAR1, Fluo-8 calcium fluorescence; vehicle wells 0%, saturating PEA agonist 100%. activation, % at 3 µM. hit rate 0.99% among 360,000;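 active means activation above the mean activation of all test compounds in the run plus 3 SD, cut at about 38% in these data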
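System: CHO-derived RD-HGA16 cells with stable Gα16 and human TAAR1 / Times: 17-24 h plating, Fluo-8 75 min 37 °C, 30 min RT / Technique: calcium-sensitive Fluo-8 signal, excitation 470-495, emission 515-575 nm / Measure: % activation relative to PEA EC100 response / Benchmarks: DMSO and PEA EC100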
CHRM1 agonist: agonists of human M1 muscarinic receptor. P11229. hit rate 0.33% among 360,000. activation, % at 3 µM. CHO-K1 hM1, Fluo-8 calcium fluorescence, agonist mode; 0% DMSO, 100% acetylcholine EC100;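 active means activation above the run's mean compound activation plus 3 SD, cut at about 16% in these data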;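 further: peak over basal fluorescence ratio within a 140 s kinetic read after compound addition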
HTR2A ag: activates the mouse 5-HT2A serotonin receptor. CHO-K1 mHTR2A beta-arrestin complementation, luminescence; percent of 30 µM serotonin response. activation, % at 7.6 µM. hit rate 0.66% among 360,000. AID 624169;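 active means activation above a run cutoff, the mean activation of all tested compounds plus 3 SD, cut at about 14% in these data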;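 further: 0% = plate median of compound wells and 100% = 30 µM serotonin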
Target sequence (P35363 whole entry, looked up): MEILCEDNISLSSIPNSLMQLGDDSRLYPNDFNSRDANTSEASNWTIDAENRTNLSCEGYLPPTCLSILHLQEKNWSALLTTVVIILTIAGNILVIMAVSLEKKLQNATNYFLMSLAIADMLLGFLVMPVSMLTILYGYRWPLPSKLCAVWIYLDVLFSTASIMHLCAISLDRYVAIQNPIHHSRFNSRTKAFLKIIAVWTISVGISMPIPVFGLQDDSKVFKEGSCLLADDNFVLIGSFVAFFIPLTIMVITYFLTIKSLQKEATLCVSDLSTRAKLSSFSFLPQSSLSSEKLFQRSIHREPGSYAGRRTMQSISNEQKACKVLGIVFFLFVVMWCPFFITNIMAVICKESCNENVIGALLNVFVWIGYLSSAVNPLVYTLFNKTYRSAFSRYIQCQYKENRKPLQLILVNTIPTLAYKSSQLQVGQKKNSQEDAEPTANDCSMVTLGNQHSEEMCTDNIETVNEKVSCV
Numbers without * were called inactive; . = not tested or not shown. A selection: hits, their analogues and other compounds. The true share with any hit is near 3.9%.

SMILES	CHRM1 antagonist	TAAR1 antagonist	CHRM1 PAM	TAAR1 agonist	CHRM1 agonist	HTR2A ag
CCOC(=O)C(Cc1ccccc1)C(=O)Nc1ccc(N(CC)CC)cc1 (stereo unspecified)	33*	-4	-25	-1	-7	-8
Cc1c(NC(=O)C(C)OC(=O)Cc2ccc(F)cc2)c(=O)n(-c2ccccc2)n1C (stereo unspecified)	38*	-1	-14	0	-1	0
O=C(N[C@@H](Cc1cccnc1)C(=O)N1CCC[C@H]1C(=O)NC1CCCC1)c1cccs1	.	-16	.	1	.	.
O=C(COC(=O)CNC(=O)c1ccccc1F)Nc1cccnc1Cl	1	-33	10	1	1	3
Cc1ccc(S(=O)(=O)n2ccc3c2CCCC3=O)cc1	54*	0	-27	11	-8	-2
COc1ccccc1CNC(=O)CCS(=O)(=O)c1ccc2c(c1)CCN2C(C)=O	-1	-8	1	0	-3	6
Cc1ccc(/C=C/C(=O)O)cc1S(=O)(=O)N1CCCCC1	40*	-7	24*	1	0	1
OC(CNC1CCCCC1)CON=C1CCSc2c(Cl)cccc21 (stereo unspecified)	2	18	-5	40*	7	-2
CCc1ccc(Nc2n[n+](-c3ccccc3)c(-c3c(Cl)cccc3Cl)s2)cc1	49*	92*	-26	59*	19*	-18
CC1(C)NC(=O)N(CC(O)COc2ccccc2C(=O)Nc2ccccc2)C1=O (stereo unspecified)	2	34	-4	12	14	-3
O=S(=O)(/N=S1/CC=CCN1S(=O)(=O)c1ccccc1)c1ccccc1 (stereo unspecified)	-11	.	12	.	21*	4
COc1cccc(CNC(=O)[C@H]2CCCN2C(=O)[C@H]2CCCN2C(=O)c2cccc(OC)c2)c1	.	5	.	1	.	.
CC1C(=O)N2CCCc3cc(NC(=O)c4ccccc4Br)cc1c32 (stereo unspecified)	-6	-8	3	5	-3	0
Cc1oc(-c2cccc3ccccc23)nc1CN1CCN(c2ncnc3ccccc23)CC1	7	57*	-9	11	-10	4
Cc1c(NC(=S)NNC(=O)CCC(=O)O)c(=O)n(-c2ccccc2)n1C	-24	0	4	0	-2	0
COc1ccccc1CNC(=O)COc1cc2c(c3oc(=O)cc(C)c13)CCC(C)(C)O2	34*	53*	-25	4	-5	-3
C/C=C(/C)C(=O)OC(C)(C)[C@@H]1Cc2c(ccc3ccc(=O)oc23)O1	10	10	-3	7	-7	-9
COc1ccc(C(C(=O)NCc2ccccc2)N(Cc2ccco2)C(=O)c2snc(C(N)=O)c2N)cc1 (stereo unspecified)	33*	64*	-16	17	1	-1
O=C(OCc1cccc([N+](=O)[O-])c1)c1ccc2ccccc2n1	1	-4	-1	-2	-7	-5
O=C(Nc1nc2ccc(F)cc2s1)C1CCN(S(=O)(=O)c2cc([N+](=O)[O-])ccc2Cl)CC1	32*	36	-22	4	-9	0
Cc1ccnc(NC(=O)c2cccc(NC(=O)c3ccccc3C)c2)c1	-17	9	13	2	-2	-3
COc1ccc(CN2CCC(Oc3ccc(C(=O)N4CCCC4)cc3)CC2)c(F)c1	61*	-4	-23	4	-6	-1
O=c1cnnc(Nc2cccc(C(F)(F)F)c2)[nH]1	-6	9	9	11	-5	-1
Cc1nc(-c2cccc(NC(=O)c3cccc(S(=O)(=O)N4CCCC4)c3)c2)cs1	26	53*	-25	9	-1	-10
O=C(Nc1ccnn1C1CCN(CCCC2CCCC2)CC1)c1ccccc1Cl	40*	-21	-17	8	-4	-7
SMILES	CHRM1 antagonist	TAAR1 antagonist	CHRM1 PAM	TAAR1 agonist	CHRM1 agonist	HTR2A ag
Cc1sc2ncnc(NCc3ccccc3)c2c1C	22	19	-2	-2	-1	3
CCOc1ccc(Cl)cc1-c1cc(C(=O)Nc2ccc(F)cc2)[nH]n1	-12	16	1	1	-3	-5
OCC1(CCOc2ccccc2)CCN(CC2=Cc3cc(Cl)ccc3OC2)CC1	39*	16	-13	9	3	-19
CC(=O)Nc1ccc(CN(C)CC2CCCN(CCc3cccc(C(F)(F)F)c3)C2)cc1 (stereo unspecified)	52*	4	-29	3	-8	-3
CCN(CC)c1ccc(/C=c2\sc3nc4ccccc4n3c2=O)c(O)c1	18	64*	-28	17	-6	5
COc1ccc(/C=N\NC(=O)c2ccc(F)cc2)cc1COc1ccccc1C(N)=O	-9	-8	3	1	-2	-3
CCOc1ccc(OCc2ccc(C(=O)N3CCCCC3)o2)cc1	-7	-3	2	-2	-1	-3
Cc1cccc(C)c1NC(=O)CNC(=O)C(C)N(C)CC(=O)Nc1ccc(F)cc1 (stereo unspecified)	-12	-11	4	2	1	5
COc1ccccc1CCNC(=O)C(=O)NCC1OCCN1S(=O)(=O)c1ccc2c(c1)OCCO2 (stereo unspecified)	7	0	-5	39*	-3	-1
COc1ccc(CN=Cc2[nH]c3ccc(Br)c(Cl)c3c2O)cc1	-1	106*	6	-3	-2	1
O=C(CSc1nccn1Cc1ccccc1)NC1CCCC1	-15	-18	9	3	-3	10
COc1ccc(C(C(=O)NCc2ccccc2)N(Cc2ccco2)C(=O)c2snc(C(N)=O)c2N)cc1OC (stereo unspecified)	16	57*	-9	18	0	2
CCN(CC)CCNC(=O)c1ccc(NC(=O)c2cn(-c3ccccc3)nc2-c2cccs2)cc1	61*	24	-28	11	-9	-8
CCC1Sc2ccc(S(=O)(=O)CCC(=O)Nc3cccc(Br)c3)cc2NC1=O (stereo unspecified)	9	49*	-5	7	1	-3
Cc1ccc2nc(-c3cccc(Cl)c3)c(Cc3cccc(Cl)c3)n2c1	.	-4	.	0	.	.
O=C(NC1CCN(Cc2ccccc2)CC1)C1CCN(c2nnc(-n3cccc3)s2)CC1	51*	-23	-19	1	-14	-1
CC1(c2ccccc2)NC(=O)N(CC(=O)Nc2ccccc2N2CCCCC2)C1=O (stereo unspecified)	-3	30	6	24	22*	3
CC(C)CC1C(=O)N(Cc2cn(CCC3OCCO3)nn2)CCS(=O)(=O)N1Cc1ccc(-c2cccc(CO)c2)cc1 (stereo unspecified)	3	35	-4	12	-3	-4
N#CCCCc1cc2ccccc2cn1	-11	-2	12	1	3	2
O=C(CCCC(=O)c1ccccc1)NCCc1ccccc1F	10	73*	-5	40*	0	-2

Compound activity (PubChem)
